Where two headings read alike, the source gives them in different places.
Legend:
[1] = Dose-limiting toxicity and RP2D, phase Ia dose escalation; format: in vivo, human
Summary of the method: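 Phase Ia used Bayesian logistic regression–guided escalation of the oral nanosuspension, with or without durvalumab; capsule cohorts took 75, 150 or 200 mg once daily. A DLT was non-disease-related toxicity before day 21 (monotherapy) or end of cycle 2 (combination), e.g. grade ≥4 neutropenia >7 days or grade ≥3 nonhematologic toxicity.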

[2] = Plasma pharmacokinetics of AZD4635 and active metabolite in patients; format: in vivo, human; conditions: for half-life: plasma, oral
[3] = system: metastatic castration-resistant prostate cancer (mCRPC); experiment: Tumor response; format: in vivo, human
[4] = system: metastatic castration-resistant prostate cancer (mCRPC); experiment: PSA response in patients with mCRPC; format: in vivo, human
[5] = system: metastatic castration-resistant prostate cancer (mCRPC); format: in vivo, human
Summary of the method: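 For the signature, baseline whole-blood RNA (PAXgene) was hybridized (25–100 ng) to a 770-gene NanoString panel and ComBat batch-corrected. The score was the median of normalized log2 expression of 14 adenosine genes; the cohort median split high from low.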

[6] = system: colorectal cancer (IO-naïve); experiment: Tumor response; format: in vivo, human
[7] = system: NSCLC (post-IO); experiment: Tumor response; format: in vivo, human
[8] = healthy volunteers; ref [32]; cited from earlier work
[9] = system: CYP1A2; conditions: clinical drug–drug interaction study with fluvoxamine; ref [34]; cited from earlier work
[10] = system: intratumoral adenosine signaling; conditions: ref [12], cited from earlier work

Cc1cc(-c2nnc(N)nc2-c2ccc(F)cc2)cc(Cl)n1 [AZD4635]
DLTs ([1]; capsule formulation, doses of up to 200 mg): no DLTs
Patients with a DLT ([1]; phase Ia, nanosuspension monotherapy 75 mg or 100 mg once daily): No patients
Patients with DLTs ([1]; phase Ia, nanosuspension monotherapy 125 mg twice daily, out of 3 patients): 2
Accumulation in exposure (Cmax and AUC) ([2]; following multiple dosing): minimal accumulation
PK profile ([2]; human, in vivo): linear and dose-proportional
half-life ([2]; human, median t1/2, after a single dose, across doses): 7.92 to 14.5 h
half-life ([2]; human, t1/2, overall (range, 11–24 hours)): ~14 h
Disease control rate (DCR; CR, PR, or SD for at least 22 weeks) ([3]; mCRPC): 18.0%
Duration of response ([3]; mCRPC responders, monotherapy and plus durvalumab together): 2.3 to 34.0 months
Tumor responses ([3]; mCRPC, responders/evaluable): 2/39
Confirmed PR ([3]; mCRPC, tumor response–evaluable population): 2 patients
Confirmed PSA responses [4]: 3.3%
PSA50 response [4]: 5.0%
Prostate-specific antigen responses ([4]; responders/evaluable): 3/60
Median PFS [5]: 10.1 weeks
PFS probability at 24 weeks [5]: 24.2%
PFS probability at 24 weeks ([5]; AZD4635 monotherapy or plus durvalumab, high blood-adenosine signature): 48.9%
PFS probability at 24 weeks ([5]; AZD4635 monotherapy or plus durvalumab, low blood-adenosine signature): 20.6%
Best response of stable disease (SD) after a minimum of 2 cycles [6]: 9 (45.0%) n (%)
Best response of SD ([7]; NSCLC): 5 (33.3%) n (%)
Disease control at 22 Weeks, Yes ([7]; NSCLC Post-IO): 1 (6.7%) n (%)
AUC of capsule formulation compared with nanosuspension, higher by [8]: ~10%
Cmax of capsule formulation compared with nanosuspension, higher by [8]: approximately 27%
Metabolism [9]: primarily metabolized by CYP1A2
Patients with concordant increases in gene-expression signatures of cytolytic activity and IFNG signaling ([10]; among the 5 patients with decreased adenosine signaling): 4 patients
Patients in whom intratumoral adenosine signaling decreased ([10]; nanosuspension 75 or 100 mg, 2 weeks of monotherapy, of 7 patients): 5 patients
